“Also recorded” adds a separate entry of the source. One block for each molecule: values may come before it.
Tests used:
[1] = cited from earlier work
[2] = system: CYP2D6; conditions: in vitro; cited from earlier work
[3] = system: cytochrome P450 (CYP) 3A; conditions: in vitro; cited from earlier work
[4] = type: in vivo, human
How it was run: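 Used a two-compartment population PK model with first-order absorption and elimination, fitted by nonlinear mixed-effects modelling. Data were LC-MS plasma concentrations from healthy subjects and RA patients given 1–48 mg immediate-release oral doses. Simulations ran 200 replicates using demographics of RA patients from two phase IIb trials.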

[5] = immediate-release formulation, compared with fasting conditions; cited from earlier work
[6] = system: plasma protein; conditions: cited from earlier work
[7] = cited from earlier work; remark: listed apart in the source
[8] = Population pharmacokinetic analysis; type: in vivo, human
[9] = strong CYP3A inhibitor ketoconazole; cited from earlier work
[10] = system: rheumatoid arthritis; conditions: phase IIb studies, 12 weeks; cited from earlier work
[11] = matched on sex and creatinine clearance
[12] = steady state, matching on other covariates
[13] = Population analysis, point estimate (%RSE), final model

Structure (SMILES): O=C(Nc1nc2cccc(-c3ccc(CN4CCS(=O)(=O)CC4)cc3)n2n1)C1CC1 [filgotinib]
oral clearance in subjects with RA compared with healthy subjects [1]: lower

Structure (SMILES): C[C@@H]1CCN(C(=O)CC#N)C[C@@H]1N(C)c1ncnc2[nH]ccc12 [tofacitinib]
oral clearance in subjects with RA compared with healthy subjects [1]: lower

higher Cmax in females compared with males ([4]; steady state): 26%
higher upadacitinib AUC in females relative to males [4, 12]: 16%
higher upadacitinib AUC in subjects with RA relative to healthy volunteers [4, 12]: 32%
ALAG1 ([8]; Bootstrap analysis, mean): 0.48 h
Additive residual error SD ([8]; Bootstrap analysis, mean): 0.17 ng/mL
Exponent for the effect of body weight on Vc/F (θ5) ([8]; Bootstrap analysis, mean): 0.50
Ka ([8]; Bootstrap analysis, mean): 20.1 h⁻¹
Proportional residual error SD ([8]; Bootstrap analysis, mean): 31%
Q/F ([8]; Bootstrap analysis, mean): 3.24 L/h
Ratio of CL/F in RA patients compared with healthy subjects (θ1) ([8]; Bootstrap analysis, mean): 0.76
Ratio of CL/F in females compared with males (θ2) ([8]; Bootstrap analysis, mean): 0.86
Ratio of Vc/F in females compared with males (θ4) ([8]; Bootstrap analysis, mean): 0.75
Vc/F ([8]; Bootstrap analysis, mean): 145 L
Vp/F ([8]; Bootstrap analysis, mean): 65.4 L
ωIOV2 on ALAG1 (phase II study visits only) ([8]; Bootstrap analysis, mean): 0.079
CL/F ([8]; Bootstrap analysis, mean (188 successful runs out of 200)): 39.8 L/h
ALAG1 ([8]; Bootstrap analysis, median): 0.48 h
Additive residual error SD ([8]; Bootstrap analysis, median): 0.17 ng/mL
Exponent for the effect of body weight on Vc/F (θ5) ([8]; Bootstrap analysis, median): 0.50
Ka ([8]; Bootstrap analysis, median): 12.2 h⁻¹
Proportional residual error SD ([8]; Bootstrap analysis, median): 31%
Q/F ([8]; Bootstrap analysis, median): 3.23 L/h
Ratio of CL/F in RA patients compared with healthy subjects (θ1) ([8]; Bootstrap analysis, median): 0.76
Ratio of CL/F in females compared with males (θ2) ([8]; Bootstrap analysis, median): 0.86
Ratio of Vc/F in females compared with males (θ4) ([8]; Bootstrap analysis, median): 0.75
Vc/F ([8]; Bootstrap analysis, median): 145 L
Vp/F ([8]; Bootstrap analysis, median): 64.6 L
ωIOV2 on ALAG1 (phase II study visits only) ([8]; Bootstrap analysis, median): 0.079
CL/F ([8]; Bootstrap analysis, median (188 successful runs out of 200)): 39.8 L/h
ALAG1 [8, 13]: 0.48 (0.017) h
Additive residual error SD [8, 13]: 0.18 (13) ng/mL
Proportional residual error SD [8, 13]: 31 (13) %
Q/F [8, 13]: 3.23 (2.5) L/h
Ratio of CL/F in RA patients compared with healthy subjects (θ1) [8, 13]: 0.76 (2.9)
Ratio of CL/F in females compared with males (θ2) [8, 13]: 0.86 (2.8)
Ratio of Vc/F in females compared with males (θ4) [8, 13]: 0.75 (1.6)
Vp/F [8, 13]: 64.3 (1.1) L
ωIOV2 on ALAG1 (phase II study visits only) [8, 13]: 0.08 (1.5)
Exponent for the effect of body weight on Vc/F (θ5) ([8]; Population analysis, point estimate (%RSE), final model, (BW/74 kg)^θ5): 0.50 (15.8)
Vc/F ([8]; Population analysis, point estimate (%RSE), final model, reference male, 74 kg): 146 (2.2) L
Ka ([8]; Population analysis, point estimate, final model): 12.3 h⁻¹
lower CL/F in females compared with males ([8]; in vivo): 14%
absorption lag time (ALAG1), estimate (95% CI) ([8]; typical healthy male): 0.48 (0.47–0.49) h
mean absorption time (calculated as 1/Ka), estimate (95% CI) ([8]; typical healthy male): 0.08 (0.04–0.12) h
Structure (SMILES): CC[C@@H]1CN(C(=O)NCC(F)(F)F)C[C@@H]1c1cnc2cnc3[nH]ccc3n12 [upadacitinib, Upadacitinib]
contribution of CYP2D6 to metabolism [2]: potentially minor metabolic contribution; also recorded: minor contributor
substrate status for CYP3A [3]: non-sensitive substrate
AUC, body weight < 60 kg or > 100 kg compared with 60-100 kg [4, 11]: same
higher Cmax, body weight < 60 kg compared with 60-100 kg [4, 11]: approximately 10%
lower Cmax, body weight > 100 kg compared with 60-100 kg [4, 11]: approximately 10%
decrease of Cmax by food [5]: approximately 20%
delay of time to Cmax (Tmax) by food [5]: approximately 2 h
plasma protein binding [6]: < 50%
upadacitinib dose eliminated unchanged in urine [7]: Approximately 20%
accumulation in plasma ([7]; multiple twice-daily dosing): no accumulation
dose proportionality of exposures ([7]; over the evaluated dose range): approximately dose proportional
functional half-life ([7]; phase I studies, immediate-release capsules): approximately 4 h
tolerability ([7]; single doses up to 48 mg and multiple twice-daily doses up to 24 mg, immediate-release capsules): well-tolerated
linearity of pharmacokinetics with respect to dose ([8]; 1-48 mg immediate-release doses): dose-proportional; also recorded: did not deviate significantly from linearity; also recorded: did not significantly deviate from linearity
correlation of clearance with body weight ([8]; in vivo): not correlated
effect of CYP2D6 phenotype on upadacitinib clearance ([8]; phenotype determined from pharmacogenetic analysis): not correlated; also recorded: not a statistically significant covariate
oral clearance (CL/F), population estimate (95% bootstrap CI) ([8]; typical healthy male, body weight 74 kg, creatinine clearance […]): 39.7 (37.8–41.5) L/h
increase of upadacitinib exposures by ketoconazole [9]: approximately 75%
safety profile [10]: acceptable safety profile
